# DENV2 CPE rescue: protects cells from dengue virus 2 cytopathic effect. DENV2-infected cells, cytopathic effect rescue, plate reader. CPE inhibition, % at 9.99 µM. 350,000 tested, 1.7% active; in the data active means CPE inhibition above about 20%, passing the limit was not always enough; inconclusive means no clear call, values can overlap the other calls; tested in BHK-21 cells;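 further: 0% = median of neutral control wells and 100% = median of positive control wells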
# FN deposition inh: fibronectin deposition inhibition. AH1F fibroblasts, Alexa488-fibronectin deposition fluorescence, overnight. inhibition, % at 12.6 µM. 350,000 tested, 0.086% active;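 active means mean inhibition across replicates of 30% or more, regardless of how many single replicates reach that level; inconclusive means mean under 30% yet at least half of replicates reach 30%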;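 further: positive control wells lacked labelled fibronectin entirely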
#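 Material: AH1F fibroblast monolayer depositing Alexa488-labelled fibronectin into matrix | Input: 10000 AH1F cells/well | Medium: DMEM plus 2% serum, read in PBS | Reagent: Alexa488-fibronectin, 24 nM final in well | Compound dosing: One dose per compound, pinned | Schedule: 1 h adhesion, overnight exposure | Measured by: Fluorescence at 485 nm excitation, 525 nm emission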
# XiGFP reactiv: reactivates the inactive X chromosome in mouse fibroblasts; XiGFP mouse fibroblasts, % GFP-positive cells imaging, 3 d; cells co-treated with 5-aza-dC sensitizer; scaled so ellipticine positive control = 100%; activation, % at 7.58 µM; 360,000 tested, 0.055% active; AID 743238;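 active means mean normalized replicate activation at least 10% and every replicate at or above 10%; inconclusive means only one of the two criteria met; inactive means mean below 10% and not all replicates reach 10%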;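 further: 0% = median of on-plate neutral control wells and 100% = ellipticine 6 µM median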
#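 System: 68-5-11 XiGFP fibroblast line | Buffer or medium: DMEM containing 5-aza-dC | Compound: Single point | Times: Compounds 3 days, fix/stain 15 min at room temperature | Benchmarks: Positive control ellipticine, 6 µM final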
# PGC1a acetyl inh: modulators of PGC1a acetylation. U2OS PGC1a acetylation, AlphaScreen anti-acetyl-lysine; with virally co-expressed GCN5 acetyltransferase. inhibition, % at 15.6 µM. 350,000 tested, 0.17% active. AID 651687;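 active means every replicate shows inhibition of at least 40%; inconclusive means mean inhibition at least 40% but some replicate below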;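 further: 0% = neutral control wells and 100% = positive control wells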
# Cneo AK release: causes C. neoformans cell lysis | lysis activity, % at 15 µM | 360,000 tested, 0.2% active | adenylate kinase release luminescence, 4 h; normalised: neutral wells 0, clomiphene wells 100 | AID 651654;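 active means mean lysis activity across replicates of at least 80%, whatever share of replicates individually reach that level; inactive means mean lysis activity below 80%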
#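 Material – log-phase Cryptococcus neoformans yeast cells · Input – 5 × 10^6 yeast cells/mL · Medium – fresh YPD growth medium · Doses – single compound concentration per well · Timing – static 4 h at 37 °C with compound, 1 h detection · Detection – adenylate kinase release luminescence · Read-out – signal increase indicating cell lysis · Control set – Clomiphene as positive lysis control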
# F508del corr: correctors of CFTR F508del function in bronchial epithelial cells. activity (quench increase), % at 7.58 µM. CFBE cells, YFP halide quenching; stimulated with forskolin plus potentiator P3; % fluorescence drop versus neutral controls. 350,000 tested, 0.36% active;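 active means mean added fluorescence quench of at least 8% versus neutral control, with both replicates also reaching 8%; inconclusive means only one of the mean or replicate conditions met; inactive means mean below 8% and not both replicates reaching 8%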;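 further: cells transiently co-express mutant CFTR-F508del with the halide-sensitive YFP; corrector assay measuring rescue of mutant channel to the surface after 24 h compound exposure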
# Numbers without * were called inactive; ? = inconclusive; nt = no result shown. This is a sample that favours compounds with a hit; in the whole collection about 1.9% have one here.
SMILES,DENV2 CPE rescue,FN deposition inh,XiGFP reactiv,PGC1a acetyl inh,Cneo AK release,F508del corr
C[C@@H]1CN([C@H](C)CO)C(=O)c2cc(NC(=O)c3ccncc3)ccc2O[C@@H]1CN(C)C(=O)NC1CCCCC1,16.3,nt,-0.7,-7.9,-7.2,1.7
CC(=O)N(C)C[C@H]1[C@@H](c2ccc(-c3cccc(F)c3)cc2)[C@@H](CO)N1C(C)=O,2.1,nt,0.2,nt,nt,-1.7
C[C@H](NC(=O)CCCOc1ccc(Cl)cc1Cl)c1nnc2ccccn12,41.2*,-1.3,0.0,-0.4,0.2,-1.3
COC(=O)c1nn(-c2ccc(OC)cc2)c(=O)cc1O,-2.0,-0.5,0.1,nt,6.5,2.9
CO[C@H]1CN(C)C(=O)c2cc(NC(=O)C3CCOCC3)ccc2OC[C@@H](C)N(C(=O)c2ccccc2)C[C@@H]1C,nt,-63.8,0.0,0.7,nt,-2.8
CC(C)NC(=O)Nc1ccc2c(c1)C(=O)N([C@@H](C)CO)C[C@H](C)[C@H](CN(C)Cc1ccc(C(=O)O)cc1)OCCCC[C@@H](C)O2,25.2*,3.8,0.1,0.1,0.5,-3.1
C[C@@H]1CN([C@H](C)CO)C(=O)Cc2cc(NC(=O)Cn3cnnn3)ccc2O[C@H]1CN(C)Cc1ccc(C(=O)Nc2ccccc2N)cc1,5.2,nt,0.3,-0.9,12.2,2.7
C[C@@H]1CN([C@H](C)CO)C(=O)c2cc(C#Cc3cccnc3)cnc2O[C@@H]1CN(C)C(=O)CN(C)C,35.1*,nt,0.0,-4.2,0.8,1.4
COc1cccc(C#Cc2ccc([C@H]3[C@@H](CO)N4C(=O)CN(C(=O)c5ccncc5)C[C@H]34)cc2)c1,12.9,nt,0.1,-5.6,nt,-1.8
COc1ccc(S(=O)(=O)N(C)C[C@@H]2Oc3ccc(NS(=O)(=O)c4cccs4)cc3CC(=O)N([C@@H](C)CO)C[C@H]2C)cc1,6.5,nt,0.3,-2.4,1.8,0.6
COc1ccc2c3c([nH]c2c1)[C@H](CO)N(C(=O)CN(C)C)CC31CN(C(=O)c2ccncc2)C1,-3.2,nt,0.0,-9.1,nt,1.9
CCOC(=O)c1c(C)[nH]c(C)c1C(=O)COC(=O)c1ccc([N+](=O)[O-])s1,?,-5.2,-0.7,-6.1,-2.6,9.3*
CC(C)CC#Cc1ccc2c(c1)O[C@@H](CN(C)Cc1ccc3c(c1)OCO3)[C@H](C)CN([C@H](C)CO)S2(=O)=O,-1.3,-1.9,-0.6,53.4*,18.9,-4.9
C[C@H]1CCCCO[C@H](CN(C)C(=O)NC2CCCCC2)[C@@H](C)CN([C@@H](C)CO)C(=O)c2cc(NS(=O)(=O)c3ccc(F)cc3)ccc2O1,23.9*,2.5,-0.1,8.8,1.8,-3.9
C[C@H]1CN([C@@H](C)CO)C(=O)Cc2cc(NC(=O)C3CC3)ccc2O[C@H]1CN(C)Cc1ccc(-c2ccccc2)cc1,-14.3,nt,0.1,3.5,112.0*,4.5
CCCNC(=O)N1CC(=O)N2[C@H](CO)[C@@H](c3ccc(-c4ccc(C)cc4)cc3)[C@H]2C1,-1.1,nt,0.0,-0.2,nt,-2.0
CN1C(=O)c2cc(NC(=O)C3CCC3)ccc2OC[C@H]2O[C@@H](CC(=O)NCCc3ccncc3)CC[C@H]21,20.6*,-4.3,0.0,nt,nt,0.0
COc1ccc(C2Nc3cccc4cccc(c34)N2)cc1Br,4.5,-3.6,-0.1,8.8,0.7,-2.5
C[C@H]1CN([C@@H](C)CO)C(=O)Cc2cc(NS(=O)(=O)c3ccc(F)cc3)ccc2O[C@H]1CN(C)S(=O)(=O)c1ccc(F)cc1,1.8,nt,0.1,2.9,100.2*,0.0
O=C(Nc1ccn(CCCNC2CCN(Cc3ccccc3)CC2)c(=O)n1)OCc1ccccc1,3.0,-0.2,0.4,6.4,0.2,9.0*
C[C@@H]1CCCCO[C@@H](CN(C)S(=O)(=O)c2ccc(Cl)cc2)[C@@H](C)CN([C@@H](C)CO)C(=O)c2cc(NC(=O)Nc3ccc(F)cc3)ccc2O1,28.8*,-6.8,0.2,0.5,-6.1,3.2
COCCNC(=O)C1(C)CCCN(C(=O)c2ccccc2)C1 (stereo not drawn),32.8*,-2.4,0.0,nt,4.5,-2.5
COc1ccc(C)cc1NC(=O)c1cnc2scc(C)n2c1=O,?,-15.1,0.2,-2.6,1.1,2.6
COC(=O)c1ccc(CN2CCCC(CNC(=O)Cc3ccc(OC)cc3)C2)cc1 (stereo not drawn),0.2,-6.7,-0.1,4.8,-2.6,2.2
C[C@@H](NC(=O)N(C)C[C@@H]1OCc2ccccc2-c2ccccc2C(=O)N([C@@H](C)CO)C[C@@H]1C)c1ccccc1,1.0,-14.7,-0.6,1.5,-1.2,-1.4
SMILES,DENV2 CPE rescue,FN deposition inh,XiGFP reactiv,PGC1a acetyl inh,Cneo AK release,F508del corr
C[C@@H]1CCCCO[C@@H](CN(C)S(=O)(=O)c2cn(C)cn2)[C@H](C)CN([C@@H](C)CO)C(=O)c2cc(N(C)C)ccc2O1,52.9*,11.9,0.1,-6.1,-2.4,1.4
CCCN(C)C[C@H]1Oc2cc(-c3cccc(OC)c3)ccc2S(=O)(=O)N([C@@H](C)CO)C[C@H]1C,5.4,nt,-1.3,-13.1,-0.3,-5.6
COc1ccccc1NC(=O)N1CCCCN2[C@H](CO)[C@H](c3ccc(C#Cc4ccccc4)cc3)[C@@H]2C1,25.1*,nt,0.4,2.1,2.4,1.0
CC(=O)Nc1ccc(-c2csc(NC(=O)CN3C(=O)NC4(CCCC4)C3=O)n2)cc1,-3.1,7.0,0.3,nt,1.3,8.1*
C[C@@H]1CCCCO[C@H](CN(C)C(=O)NC2CCCCC2)[C@H](C)CN([C@H](C)CO)C(=O)c2cc(NC(=O)Nc3ccc(C(F)(F)F)cc3)ccc2O1,30.7*,nt,0.2,1.4,54.7,5.7
CC(C)NC(=O)Nc1ccc2c(c1)C(=O)N([C@@H](C)CO)C[C@H](C)[C@H](CN(C)Cc1ccc(C(F)(F)F)cc1)OCCCC[C@@H](C)O2,-1.4,10.8,-0.1,-3.8,-4.8,2.7
N#C[C@@H]1N[C@@H](CO)[C@H]1c1ccc(C#CC2CCCC2)cc1,20.6*,-4.8,0.0,-17.3,-2.1,-0.5
C[C@@H]1CN([C@@H](C)CO)C(=O)c2cc(NC(=O)Cc3cn(C)c4ccccc34)ccc2O[C@H]1CN(C)C(=O)NC1CCCCC1,23.5*,-2.6,-0.4,3.0,-3.2,0.3
Cc1[nH]c2ccccc2c1/C=N/NC(=O)c1cc(-c2ccccc2)n[nH]1,?,-9.9,0.0,-4.8,0.1,-1.7
CNC[C@H]1Oc2cc(-c3cccc(C(=O)N(C)C)c3)ccc2S(=O)(=O)N([C@@H](C)CO)C[C@H]1C,?,nt,-0.5,-5.7,1.1,-0.3
COc1ccc2c3c([nH]c2c1)[C@H](CO)N(C(=O)c1cccc(F)c1)CC31CCN(C(=O)c2ccccc2)CC1,11.6,-0.7,0.0,-9.0,nt,-1.1
OC[C@@H]1[C@H](c2ccccc2)C2(CN(CCC(F)(F)F)C2)N1Cc1cccnc1,-9.9,nt,0.0,8.6,nt,-0.2
CC1=CCC[C@@H]2[C@@](C)(CC/C(C)=C/C(=O)O)[C@H](C)CC[C@@]12C,24.9*,4.4,0.0,nt,-4.3,-2.1

# Screening results from PubChem.
